# Assay results gathered from unrelated publications.
# Compare with care: the assays were run in different laboratories.
# CYP2D6: Cytochrome P450 2D6 (CYP2D6, Homo sapiens, UniProt P10635)
Compound,target or system,assay,test system,conditions,quantity,result
Cc1ccc(C(CS(=O)(=O)c2ccccc2)=NNC2=NC(=O)C(=NNc3ccc([N+](=O)[O-])cc3)S2)cc1,WM 266-4,"cell growth or viability, MTT",,"1.6 µg, 48 h",viability,50.5%
O=C(NCCN1CCCC1)c1cc(-c2ccc(CN3CCOCC3)cc2)nc2ccc(F)cc12,,,"male beagle dog, blood","oral, 3 mg/kg",half-life,20 h
COc1cc2c3c(n(CCCN4CCOCC4)c(=O)c2cc1OC)-c1cc2c(cc1C3=O)OCO2,,,"male beagle dog, plasma","intravenous, 10 mg/m², infusion",AUC(0-inf),383 ng·h/mL
CCOC(=O)C1CCN(C(=O)c2ccc(N(CC)Cc3cnc4nc(N)nc(N)c4n3)cc2)CC1,CYP2D6,"enzyme activity, inhibitor, luciferase",,10 µM,inhibition,-4.18%
Cc1ccc(C(CS(=O)(=O)c2ccccc2)=NNc2nc(C)c(N=Nc3cccc(C)c3)s2)cc1,WM 266-4,"cell growth or viability, MTT",,"1.6 µg, 48 h",viability,52.6%
Cc1nc(-c2cnc(NC(C)C)n(C)c2=O)ccc1Oc1ccnc(-c2cnn(C)c2)c1,,,"male beagle dog, plasma","oral, 10 mg/kg",AUC(0-t),19500 ng·h/mL
COC(=O)C1CCN(C(=O)c2ccc(N(CCCO)Cc3cnc4nc(N)nc(N)c4n3)cc2)CC1,CYP2D6,"enzyme activity, inhibitor, luciferase",,10 µM,inhibition,-27.1%
CC[C@@H]1CN(C(=O)NCC(F)(F)F)C[C@@H]1c1cnc2cnc3[nH]ccc3n12,,,"beagle dog, plasma","oral, 1 mg/kg, single dose",AUC(0-inf),582 ng·h/mL
Oc1c(-n2ccnn2)cnn1-c1cc(N2CCOCC2)ncn1,,,"female dog, plasma","oral, 1.5 mg/kg",half-life,2.2 h
CNC(=O)c1cc(Oc2ccc(NC(=O)Nc3ccc(Cl)c(C(F)(F)F)c3)cc2)ccn1,WM 266-4,"cell growth or viability, MTT",,"1.6 µg, 48 h",viability,58.5%
CC(C)(O)c1coc(S(=O)(=O)NC(=O)Nc2c3c(cc4c2CCC4)CCC3)c1,J774.A1,"cell growth or viability, MTT",,"10 µM, 4 h",viability,94.9%
NC(=S)NN=C(CS(=O)(=O)c1ccccc1)c1ccc(F)cc1,WM 266-4,"cell growth or viability, MTT",,"1.6 µg, 48 h",viability,48.6%
COCCc1ccc(OCC(O)CNC(C)C)cc1 (stereo not shown),CYP2D6,,"human, plasma","oral, 100 mg, single dose, healthy volunteers",AUC(0-t),758 ng·h/mL
